Reference: ChEMBL document CHEMBL2040847, “Overcoming clopidogrel resistance: discovery of vicagrel as a highly potent and orally bioavailable antiplatelet agent” (J Med Chem, 2012)

Experiments:
Rattus norvegicus [1] = experiment: Antiplatelet activity in Wistar rat assessed as inhibition of ADP-induced platelet aggregation at 3 mg/kg, po measured after 2 hrs by Born's method; type: functional; parameters: scale not given: the % may be the effect or the level left
Method in brief: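 Oral dosing at 3 mg/kg, CMC as vehicle, groups of 10 rats. At 2 h the rats were anesthetized with pentobarbital sodium and blood was drawn from the abdominal aorta. Ex vivo aggregation was induced with ADP 1.2 μM and read on an aggregometer (Born's method). Values are mean ± SD, n = 10, statistics versus vehicle.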

Rattus norvegicus [2] = experiment: AUC (0 to infinity) in Sprague-Dawley rat […] at 24 umol/kg, po; type: ADME, organism-based, Plasma; parameters: dose 24 umol/kg, route oral, time infinity; conditions: in vivo
Liver microsomes [3] = experiment: Drug metabolism in rat liver microsomes assessed as NADPH-dependent active metabolite glutathione adducts 2 formation at 20 uM after 30 mins by LC-MS/MS analysis; type: ADME, Microsome; conditions: 0.5 h
Method in brief: (§1)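 Pooled SD rat liver microsomes (1.0 mg/mL protein) with compound 20 μM (diluted from 10 mM DMSO stock), NADPH 1.0 mM and glutathione 10 mM in 100 mM potassium phosphate pH 7.4. Incubated 30 min at 37 °C; controls lacked NADPH. Quenched with ice-cold 10% TCA and centrifuged. Supernatant analysed by LC-MS/MS (phenyl column, positive ESI), monitoring AMGS adducts at m/z 661 (SIM).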

Liver microsomes [4] = experiment: Drug metabolism in rat liver microsomes assessed as NADPH-dependent active metabolite glutathione adducts 4 formation at 20 uM after 30 mins by LC-MS/MS analysis; type: ADME, Microsome; conditions: 0.5 h; method in brief: as §1
Rattus norvegicus [5] = experiment: Tmax in Sprague-Dawley rat assessed as clopidogrel thioacetate level at 24 umol/kg, po; type: ADME, organism-based; conditions: in vivo
Liver microsomes [6] = experiment: Drug metabolism in rat liver microsomes assessed as NADPH-dependent active metabolite glutathione adducts 1 formation at 20 uM after 30 mins by LC-MS/MS analysis; type: ADME, Microsome; conditions: 0.5 h; method in brief: as §1
Rattus norvegicus [7] = experiment: Half life in Sprague-Dawley rat assessed as clopidogrel thioacetate level at 24 umol/kg, po; type: ADME, organism-based; conditions: in vivo
Liver microsomes [8] = experiment: Drug metabolism in rat liver microsomes assessed as NADPH-dependent active metabolite glutathione adducts formation at 20 uM after 30 mins by LC-MS/MS analysis in presence of NADPH and GSH; type: ADME, Microsome; conditions: 0.5 h; method in brief: as §1
Liver microsomes [9] = experiment: Drug metabolism in rat liver microsomes assessed as NADPH-dependent active metabolite glutathione adducts 3 formation at 20 uM after 30 mins by LC-MS/MS analysis; type: ADME, Microsome; conditions: 0.5 h; method in brief: as §1
Rattus norvegicus [10] = experiment: Cmax in Sprague-Dawley rat assessed as clopidogrel thioacetate level at 24 umol/kg, po; type: ADME, organism-based; parameters: dose 24 umol/kg, route oral; conditions: in vivo
Mus musculus [11] = experiment: Toxicity in mouse assessed as liver injury at 5000 mg/kg, po measured after 14 days; type: organism-based; parameters: dose 5000 mg/kg, route oral; conditions: in vivo, 336 h
Method in brief: (§2)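 Single-dose study in a GLP laboratory. Deaths were recorded, and the liver and other organs were assessed for injury or adverse effects.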

Mus musculus [12] = experiment: Toxicity in mouse assessed as mortality at 5000 mg/kg, po measured after 14 days; type: organism-based; parameters: dose 5000 mg/kg, route oral; conditions: in vivo, 336 h; method in brief: as §2
[13] = Toxicity in beagle dog assessed as no-observed adverse effect level; type: organism-based, Canis lupus familiaris; conditions: in vivo
Mus musculus [14] = experiment: Toxicity in mouse assessed as tissue injury at 5000 mg/kg, po measured after 14 days; type: organism-based; parameters: dose 5000 mg/kg, route oral; conditions: in vivo, 336 h; method in brief: as §2
[15] = Toxicity in beagle dog assessed as maximum tolerated dose; type: organism-based, Canis lupus familiaris; conditions: in vivo
Method in brief: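 Single-dose oral study in beagle dogs, run in a GLP laboratory. Both the no-observed-adverse-effect level and the maximal tolerated dose were determined.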

| SMILES | Activity (Rattus norvegicus [1]) [%] | further results |
| --- | --- | --- |
| CCC(=O)Oc1cc2c(s1)CCN([C@H](C(=O)OC)c1ccccc1Cl)C2 | 46.7 |  |
| CCCC(=O)Oc1cc2c(s1)CCN([C@H](C(=O)OC)c1ccccc1Cl)C2 | 52.8 |  |
| COC(=O)[C@H](c1ccccc1Cl)N1CCc2sc(OC(=O)C(C)(C)C)cc2C1 | 63.4 |  |
| CCC(C)(C)C(=O)Oc1cc2c(s1)CCN([C@H](C(=O)OC)c1ccccc1Cl)C2 | 70 |  |
| COC(=O)[C@H](c1ccccc1Cl)N1CCc2sc(OC(=O)c3ccccc3)cc2C1 | 60.1 |  |
| COC(=O)[C@H](c1ccccc1Cl)N1CCc2sc(OC(=O)c3ccc([N+](=O)[O-])cc3)cc2C1 | 75.6 |  |
| COC(=O)[C@H](c1ccccc1Cl)N1CCc2sc(OC(=O)c3ccc(OC)cc3)cc2C1 | 82.6 |  |
| COC(=O)[C@H](c1ccccc1Cl)N1CCc2sc(OC(=O)c3ccccc3OC(C)=O)cc2C1 | 77.9 |  |
| COC(=O)[C@H](c1ccccc1Cl)N1CCc2sc(OC(=O)Cc3ccccc3)cc2C1 | 53.8 |  |
| COC(=O)[C@H](c1ccccc1Cl)N1CCc2sc(OC(=O)/C=C/c3ccccc3)cc2C1 | 84.7 |  |
| COC(=O)[C@H](c1ccccc1Cl)N1CCc2sc(OC(=O)c3cccnc3)cc2C1 | 45.1 |  |
| COC(=O)Oc1cc2c(s1)CCN([C@H](C(=O)OC)c1ccccc1Cl)C2 | 38.6 |  |
| CCOC(=O)Oc1cc2c(s1)CCN([C@H](C(=O)OC)c1ccccc1Cl)C2 | 53 |  |
| COC(=O)[C@H](c1ccccc1Cl)N1CCc2sc(OC(=O)OC(C)C)cc2C1 | 50.2 |  |
| COC(=O)[C@H](c1ccccc1Cl)N1CCc2sc(OC(=O)OCC(C)C)cc2C1 | 65.6 |  |
| COC(=O)[C@H](c1ccccc1Cl)N1CCc2sc(OC(=O)OCc3ccccc3)cc2C1 | 72.2 |  |
| COC(=O)[C@H](c1ccccc1Cl)N1CCc2sc(OC(=O)COc3ccccc3)cc2C1 | 75.4 |  |
| COC(=O)[C@H](c1ccccc1Cl)N1CCc2sc(OC(=O)N(C)C)cc2C1 | 67.7 |  |
| COC(=O)[C@H](c1ccccc1Cl)N1CCc2sc(OC(=O)N3CCCC3)cc2C1 | 80.9 |  |
| COC(=O)[C@H](c1ccccc1)N1CCc2sc(OC(C)=O)cc2C1 | 81.1 |  |
| COC(=O)[C@H](c1ccccc1F)N1CCc2sc(OC(C)=O)cc2C1 | 62.9 |  |
| COC(=O)[C@@H](c1ccccc1Cl)N1CCc2sc(OC(C)=O)cc2C1 | 68.4 |  |
| COC(=O)C(c1ccccc1Cl)N1CCc2sc(OC(C)=O)cc2C1 (racemic) | 63.7 |  |
| COC(=O)[C@H](c1ccccc1Cl)N1CCc2sccc2C1.O=S(=O)(O)O [CLOPIDOGREL BISULFATE] | 73.7 |  |
| COC(=O)[C@H](c1ccccc1Cl)N1CCC2SC(=O)C=C2C1 (stereo not given in full) [CLOPIDOGREL THIOLACTONE] | 48.6 |  |
| COC(=O)[C@H](c1ccccc1Cl)N1CCc2sccc2C1 [CLOPIDOGREL] |  | AUC (Rattus norvegicus [2]): 32.2 ng·h/mL; Drug metabolism (Liver microsomes [3]): Active; Drug metabolism (Liver microsomes [4]): Active; Tmax (Rattus norvegicus [5]): 0.583 h; Drug metabolism (Liver microsomes [6]): Active; t1/2 (Rattus norvegicus [7]): 2.48 h; Drug metabolism (Liver microsomes [8]): Active; Drug metabolism (Liver microsomes [9]): Active; Cmax (Rattus norvegicus [10]): 6.93 ng/mL |
| CC(=O)Oc1cc2c(s1)CCN(C(C(=O)C1CC1)c1ccccc1F)C2 (stereo not given) [PRASUGREL] | 32.1 |  |
| COC(=O)[C@H](c1ccccc1Cl)N1CCc2sc(OC(C)=O)cc2C1 [SUMECIGREL] | 34.6 | AUC (Rattus norvegicus [2]): 211 ng·h/mL; Activity (Mus musculus [11]): Toxic; Activity (Mus musculus [12]): Non-toxic; NOAEL [13]: 300 mg/kg; Activity (Mus musculus [14]): Non-toxic; Drug metabolism (Liver microsomes [3]): Active; Drug metabolism (Liver microsomes [4]): Active; Tmax (Rattus norvegicus [5]): 1.17 h; Drug metabolism (Liver microsomes [6]): Active; MTD [15]: > 2000 mg/kg; t1/2 (Rattus norvegicus [7]): 2.19 h; Drug metabolism (Liver microsomes [8]): Active; Drug metabolism (Liver microsomes [9]): Active; Cmax (Rattus norvegicus [10]): 67.2 ng/mL |
